Measured values collected from several papers.
Target: Dual specificity protein kinase TTK (TTK, Homo sapiens, UniProt P33981)
Residues used in one study (P33981 1-857): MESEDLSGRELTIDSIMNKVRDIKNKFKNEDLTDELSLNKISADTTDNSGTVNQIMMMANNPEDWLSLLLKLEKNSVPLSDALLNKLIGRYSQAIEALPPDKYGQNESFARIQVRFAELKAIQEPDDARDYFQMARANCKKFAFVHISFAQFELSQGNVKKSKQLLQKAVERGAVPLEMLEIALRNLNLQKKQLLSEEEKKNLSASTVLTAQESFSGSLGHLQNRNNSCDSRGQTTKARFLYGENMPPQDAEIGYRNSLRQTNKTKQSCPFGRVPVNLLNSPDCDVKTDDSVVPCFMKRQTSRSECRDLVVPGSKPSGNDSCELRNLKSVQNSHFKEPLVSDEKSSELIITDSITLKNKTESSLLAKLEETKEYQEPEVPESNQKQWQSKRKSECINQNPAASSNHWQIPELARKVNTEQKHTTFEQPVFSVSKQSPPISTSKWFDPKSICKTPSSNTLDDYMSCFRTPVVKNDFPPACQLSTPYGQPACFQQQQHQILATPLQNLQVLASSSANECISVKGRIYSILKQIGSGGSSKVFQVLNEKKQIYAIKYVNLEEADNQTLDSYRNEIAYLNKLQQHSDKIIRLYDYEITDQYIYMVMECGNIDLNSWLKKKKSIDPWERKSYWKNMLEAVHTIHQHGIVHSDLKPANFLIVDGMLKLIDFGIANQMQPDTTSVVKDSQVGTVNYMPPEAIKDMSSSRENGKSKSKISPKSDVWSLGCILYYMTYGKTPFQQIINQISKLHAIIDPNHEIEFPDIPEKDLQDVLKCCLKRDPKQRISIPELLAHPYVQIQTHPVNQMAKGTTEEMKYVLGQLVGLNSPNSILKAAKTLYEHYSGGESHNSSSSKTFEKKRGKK

| SMILES | test | conditions | remaining binding |
| --- | --- | --- | --- |
| COc1ncc2cc3ccccc3nc2c1C#N | cell-free assay, competition with immobilised ligand | 5 µM | 85% |
| O=C(NCC1CCOCC1)c1n[nH]cc1NC(=O)c1c(F)cccc1F | binding, competition with immobilised ligand | 1 µM | 84% |
| CC1=C(C#N)C(c2ccc3c(c2)c(NC(=O)c2ccccc2C)nn3C)C(C#N)=C(C)N1 | cell-free assay, competition with immobilised ligand | 1 µM | 82% |
| N[C@H]1CCN(c2nccc(-c3cnn4ncccc34)n2)C1 | binding | 1 µM | 93% |
| O=C(N[C@H]1CCCCC/C=C\C2C[C@@]2(C(=O)O)NC(=O)[C@@H]2C[C@@H](Oc3ccncc3)CN2C1=O)OC1CCCC1 (stereo partly drawn) | binding, competition with immobilised ligand | 1 µM | 79% |
| Nc1ncc2c(n1)-c1c([nH]c3ccc(C#CC4CC4)cc13)CCCC2 | binding, competition with immobilised ligand | 1 µM | 100% |
| CNC(=O)Nc1ccc2c(c1)CC[C@@]21OC(=O)N(CC(=O)N(Cc2ccc(F)cc2)[C@@H](C)C(F)(F)F)C1=O | cell-free assay, competition with immobilised ligand | 1 µM | 100% |
| COc1cnc(Nc2cccc(S(N)(=O)=O)c2)nc1N1CCN(c2ccccc2)CC1 | binding, competition with immobilised ligand | 1 µM | 83% |
| C[C@H]1CCN(c2nccc(-c3cnn4ncccc34)n2)C1 | binding | 1 µM | 34% |
| CO[C@@H](C)c1c(Nc2ccc([C@@H](N(C)C(=O)C3CCS(=O)(=O)CC3)C(F)(F)F)cc2)cnc2cc(Cl)nn12 | cell-free assay, competition with immobilised ligand | 1 µM | 100% |
| O=C(NCCCN1CCOCC1)c1ccc(Nc2nccc(-c3cc4ccccc4s3)n2)cc1 | binding, competition with immobilised ligand | 1 µM | 72% |
| c1cnn2ncc(-c3ccnc(N4CCC45COC5)n3)c2c1 | binding | 1 µM | 61% |
| O=C(c1ccc(Nc2nccc(-c3cc4ccccc4s3)n2)cc1)N1CCC(N2CCCC2)CC1 | binding, competition with immobilised ligand | 1 µM | 57% |
| N#CC1(c2ccccn2)CCN(Cc2cc(C(=O)N3CCCC3)c(=O)n3ccccc23)CC1 | cell-free assay, competition with immobilised ligand | 1 µM | 98% |
| CCN1CCN(Cc2ccc(C(=O)Nc3ccc(C)c(Oc4ccc5c(c4)CC(=O)N5)c3)cc2C(F)(F)F)CC1 | binding, competition with immobilised ligand | 1 µM | 100% |
| c1cncc(-c2cccc(Nc3nccc(NC4CCCCC4)n3)c2)c1 | binding, competition with immobilised ligand | 10 µM | 30% |
| CN(CCCC(F)(F)F)c1nccc(-c2cnn3ncccc23)n1 | binding | 1 µM | 64% |
| CCC(=O)N[C@H]1CC[C@@H](C(=O)N(C)c2ccc(-c3nc4ccccc4o3)cc2)C1 | cell-free assay, competition with immobilised ligand | 1 µM | 100% |
| O=C(NCCCN1CCOCC1)c1ccc(Nc2ncc(Cl)c(-c3ccc(Cl)s3)n2)cc1 | binding, competition with immobilised ligand | 1 µM | 58% |
| Cc1cnn2ncc(-c3ccnc(N(C)C)n3)c2c1 | binding | 1 µM | 100% |
| FC(F)(F)Oc1cccc(-c2cnc3ccc(-c4ccncc4)nn23)c1 | binding, competition with immobilised ligand | 5 µM | 53% |
